Published values pooled from the literature.
Each line is one published result; the experiments were not run side by side.
Target: STE20/SPS1-related proline-alanine-rich protein kinase (STK39, Homo sapiens, UniProt Q9UEW8)

Structure (SMILES)	effect on	mode	method	concentration	endpoint	value
Cn1cnc(Br)c1C1=CN(c2ncnc3[nH]cnc23)CCS1	enzyme activity	inhibitor	radiometric	2 µM	inhibition	86.6%
CC(C)(C)c1nc(-c2cccc(NS(=O)(=O)c3c(F)cccc3F)c2F)c(-c2ccnc(N)n2)s1	enzyme activity	inhibitor	radiometric	1 µM	remaining activity	81%
O=C(Nc1cnn(-c2csc(C(=O)NC3COC3)c2)c1)Nc1c(F)cccc1Cl	enzyme activity	inhibitor	–	5 µM	remaining activity	82.3%
CNC(=O)Nc1ccc2c(c1)[C@@]1(CC2)OC(=O)N(CC(=O)N(Cc2ccc(F)cc2)[C@@H](C)C(F)(F)F)C1=O	cell-free assay	–	competition with immobilised ligand	1 µM	remaining binding	100%
N#CCCc1ccc2c(c1)-c1[nH]c3ccc([N+](=O)[O-])cc3c1CC(=O)N2	cell-free assay	–	–	0.5 µM	remaining signal	96.4%
O=C(Nc1ccc(Oc2ccc(F)cc2)cc1)N1CCc2ncccc2[C@H]1c1ccc(F)cc1	cell-free assay	–	competition with immobilised ligand	1 µM	remaining binding	82%
Cc1sc(C(=O)NC2COC2)cc1-n1cc(NC(=O)Nc2c(F)cccc2Cl)cn1	enzyme activity	inhibitor	–	10 µM	remaining activity	64.5%
COc1cc2c(N3CCN(C(=O)Nc4ccc(OC(C)C)cc4)CC3)ncnc2cc1OCCCN1CCCCC1	cell-free assay	–	–	0.5 µM	remaining signal	93.2%
CS(=O)(=O)N1CCCC(NC(=O)[C@H](CCC2CCCCC2)NC(=O)c2ccc(CNc3ncnc4c3nnn4-c3ccccc3)cc2)C1 (stereo partly drawn)	cell-free assay	–	competition with immobilised ligand	0.1 µM	remaining binding	100%
Cn1cncc1C1=CN(c2ncnc3[nH]cnc23)CCS1	enzyme activity	inhibitor	radiometric	2 µM	inhibition	87.3%
O=C1Nc2ccc(Cl)cc2C1=Cc1cc(Cl)c(O)c(Cl)c1	cell-free assay	–	–	0.5 µM	remaining signal	97%
Nc1ncnc2occ(-c3ccc(NC(=O)Nc4cc(C(F)(F)F)ccc4F)cc3)c12	cell-free assay	inhibitor	–	20 µM	remaining signal	19%
